Source: ChEMBL document CHEMBL1828531, “Pyrazol-3-propanoic acid derivatives as novel inhibitors of leukotriene biosynthesis in human neutrophils” (Eur J Med Chem, 2011)

Columns and labels:
[1] = target: T1, Polyunsaturated fatty acid 5-lipoxygenase (Homo sapiens) (UniProt P09917); experiment: Inhibition of 5-Lipoxygenase in arachidonic acid-stimulated human neutrophils assessed as residual activity at 10 uM after 15 mins by HPLC analysis in presence of A23187
T1 sequence (whole entry): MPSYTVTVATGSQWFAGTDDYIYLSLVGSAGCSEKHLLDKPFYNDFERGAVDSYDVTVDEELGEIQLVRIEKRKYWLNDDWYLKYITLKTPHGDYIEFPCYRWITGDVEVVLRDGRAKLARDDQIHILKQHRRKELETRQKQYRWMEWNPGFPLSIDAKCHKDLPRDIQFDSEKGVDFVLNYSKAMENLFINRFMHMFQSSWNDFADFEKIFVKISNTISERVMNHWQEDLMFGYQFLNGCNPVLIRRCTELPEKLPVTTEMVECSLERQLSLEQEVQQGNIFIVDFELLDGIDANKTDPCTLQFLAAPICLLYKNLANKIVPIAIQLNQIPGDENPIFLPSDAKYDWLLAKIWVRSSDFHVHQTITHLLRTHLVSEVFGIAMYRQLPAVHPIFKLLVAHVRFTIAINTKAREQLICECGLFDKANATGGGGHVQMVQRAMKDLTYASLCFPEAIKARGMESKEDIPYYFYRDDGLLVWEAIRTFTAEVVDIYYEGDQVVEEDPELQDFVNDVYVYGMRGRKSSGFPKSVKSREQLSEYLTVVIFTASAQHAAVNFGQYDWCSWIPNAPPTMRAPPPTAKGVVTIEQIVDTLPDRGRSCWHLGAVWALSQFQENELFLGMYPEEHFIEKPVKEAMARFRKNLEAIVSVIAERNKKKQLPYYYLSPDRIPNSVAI
In short: (§1)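 Human neutrophils, 5 × 10^6/mL in PBS/glucose/1 mM CaCl2, preincubated 15 min at RT, then 2.5 µM A23187 plus 20 µM AA for 10 min at 37 °C. Methanol stop, PGB1 internal standard, HPLC of LTB4, its all-trans isomers and 5-H(p)ETE. Residual % versus 0.3% DMSO vehicle, mean ± SEM, n = 3–5. IC50 by linear interpolation from 4–5 concentrations.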

[2] = target: T2, Polyunsaturated fatty acid 5-lipoxygenase (Homo sapiens, UniProt P09917); experiment: Inhibition of 5-Lipoxygenase in arachidonic acid-stimulated human neutrophils after 15 mins by HPLC analysis in presence of A23187; in short: as §1
T2 sequence (P09917 whole entry): T1 sequence (whole entry)

[3] = target: T1, Polyunsaturated fatty acid 5-lipoxygenase (Homo sapiens); experiment: Inhibition of recombinant human 5-Lipoxygenase expressed in Escherichia coli lysate assessed as residual activity at 10 uM after 10 mins by HPLC analysis
In short: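 Human 5-LO expressed at 30 °C in E. coli MV1190 (pT3-5LO); lysate 40,000 g supernatant in PBS pH 7.4 with 1 mM EDTA. Preincubated with compound 10 min at 4 °C, warmed 30 s at 37 °C. Started with 2 mM CaCl2 plus 20 µM AA, 10 min at 37 °C. Methanol stop, HPLC. Residual % versus 0.3% DMSO vehicle, n = 3–5.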

| SMILES | Activity [1] [%] | IC50 [2] [nM] | Activity [3] [%] |
| --- | --- | --- | --- |
| CC(C)(C)c1ccc(CN2CCN(C(=O)CCc3cc(-c4ccc(F)cc4)n(-c4ccc(Cl)cc4)n3)CC2)cc1 | 13.2 | 2600 | 143 |
| O=C(CCc1cc(-c2ccc(C(F)(F)F)cc2)n(-c2ccc(Cl)nn2)n1)Oc1ccc(C2CCCC2)cc1 | 77.2 | – | 92 |
| CC(C)(C)c1ccc(CN2CCN(C(=O)CCc3cc(-c4ccc(C(F)(F)F)cc4)n(-c4ccc(Cl)cc4)n3)CC2)cc1 | 43.9 | 8000 | 138 |
| Cc1ccc(-c2cc(CCC(=O)N3CCN(CC4CCCO4)CC3)nn2-c2ccc(Cl)nn2)cc1 (stereo unspecified) | 86 | – | 106 |
| CCCCCCCOc1ccc(OC(=O)CCc2cc(-c3ccc(F)cc3)n(-c3ccc(Cl)nn3)n2)cc1 | 90.1 | – | 86.5 |
| CC(C)(C)c1ccc(CN2CCN(C(=O)CCc3cc(-c4ccc(C(F)(F)F)cc4)n(-c4ccc5ccccc5n4)n3)CC2)cc1 | 44.5 | 3000 | 87.3 |
| O=C(CCc1cc(-c2ccc(C(F)(F)F)cc2)n(-c2ccc(Cl)nn2)n1)N1CCN(C(=O)c2ccco2)CC1 | 81.8 | – | 126 |
| Cc1ccc(-c2cc(CCC(=O)N3CCN(Cc4ccc(C(C)(C)C)cc4)CC3)nn2-c2ccc(Cl)nn2)cc1 | 14.6 | 2800 | 107 |
| CC(C)(C)c1ccc(CN2CCN(C(=O)CCc3cc(-c4ccc(C(F)(F)F)cc4)n(-c4ccccc4)n3)CC2)cc1 | 12.7 | 2900 | 109 |
| Cc1ccc(-c2cc(CCC(=O)N3CCN(Cc4ccc(C(C)(C)C)cc4)CC3)nn2-c2ccc(Cl)cc2)cc1 | 27.7 | 2900 | 111 |
| O=C(CCc1cc(-c2ccc(C(F)(F)F)cc2)n(-c2ccc(Cl)nn2)n1)Oc1ccc(-n2cccc2)cc1 | 94.1 | – | 90.8 |
| COc1ccc(-n2nc(CCC(=O)N3CCN(Cc4ccc(C(C)(C)C)cc4)CC3)cc2-c2ccc(C)cc2)nn1 | 27.1 | 3300 | 86.1 |
| CCS(=O)(=O)N1CCN(C(=O)CCc2cc(-c3ccc(C)cc3)n(-c3ccc(Cl)nn3)n2)CC1 | 96.3 | – | 93.6 |
| O=C(CCc1cc(-c2ccc(F)cc2)n(-c2ccc(Cl)nn2)n1)Oc1ccc(-c2ccsc2)cc1 | 90.8 | – | 83.4 |
| CC(C)(C)c1ccc(CN2CCN(C(=O)CCc3cc(-c4ccc(F)cc4)n(-c4ccccc4)n3)CC2)cc1 | 3.7 | 2500 | 78.5 |
| CC(C)(C)c1ccc(CN2CCN(C(=O)CCc3cc(-c4ccc(F)cc4)n(-c4ccc5ccccc5n4)n3)CC2)cc1 | 10.4 | 2800 | 114 |
| O=C(CCc1cc(-c2ccc(F)cc2)n(-c2ccc(Cl)nn2)n1)N1CCN(C(=O)C2CCCO2)CC1 (stereo unspecified) | 95 | – | 90.8 |
| O=C(CCc1cc(-c2ccc(F)cc2)n(-c2ccc(Cl)nn2)n1)Oc1ccc(-n2ccnc2)cc1 | 111 | – | 71.7 |
| NC(=O)C1CCN(C(=O)CCc2cc(-c3ccc(C(F)(F)F)cc3)n(-c3ccc(Cl)nn3)n2)CC1 | 104 | – | 103 |
| Cc1ccc(-c2cc(CCC(=O)Oc3ccc(Oc4ccc(C(F)(F)F)cc4)cc3)nn2-c2ccc(Cl)nn2)cc1 | 86.5 | – | 95 |
| COc1ccc(-n2nc(CCC(=O)N3CCN(Cc4ccc(C(C)(C)C)cc4)CC3)cc2-c2ccc(C(F)(F)F)cc2)nn1 | 36.2 | 8000 | 56.1 |
| Cc1ccc(-c2cc(CCC(=O)Nc3ccc(N4CCOCC4)nc3)nn2-c2ccc(Cl)nn2)cc1 | 106 | – | 90 |
| Cc1ccc(-c2cc(CCC(=O)Oc3ccc(OC(F)(F)F)cc3)nn2-c2ccc(Cl)nn2)cc1 | 70.5 | – | 116 |
| COc1ccc(NC(=O)CCc2cc(-c3ccc(F)cc3)n(-c3ccc(Cl)nn3)n2)cc1 | 88.3 | – | 91.6 |
| CC(C)(C)c1ccc(OC(=O)CCc2cc(-c3ccc(F)cc3)n(-c3ccc(Cl)nn3)n2)cc1 | 67.3 | – | 92.7 |
| COc1ccc(-n2nc(CCC(=O)N3CCN(Cc4ccc(C(C)(C)C)cc4)CC3)cc2-c2ccc(F)cc2)nn1 | 50.1 | > 10000 | 69.2 |
| CC(C)(C)c1ccc(CN2CCN(C(=O)CCc3cc(-c4ccc(C(F)(F)F)cc4)n(-c4ccc(Cl)nn4)n3)CC2)cc1 | 17.4 | 2900 | 88.9 |
